Columns and labels:
U-87 MG [1] = test: Antiproliferative activity against human U-87 MG cells assessed as cell viability at 100 uM measured after 24 to 48 hrs by MTT assay relative to control; type: functional, U-87MG ATCC; settings: time 24-48 hrs, read-out: Activity
Procedure, shortened: (§1)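 Cells seeded per well 24 h before treatment: HEK293 at 5.10^4, MCF7 at 4.10^4, U87MG at 10^5. Compounds were dissolved in DMSO (less than 1%) and diluted in DMEM, then incubated 24 and 48 h. Cells were washed with D-PBS and given MTT (from a 5 mg/mL stock) for 4 h, dissolved in DMSO, read at 540 nm. % viability = sample/control absorbance ×100. At least three independent experiments.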

U-87 MG [2] = test: Antiproliferative activity against human U-87 MG cells assessed as cell viability at 50 uM measured after 24 to 48 hrs by MTT assay relative to control; type: functional, U-87MG ATCC; settings: time 24-48 hrs, read-out: Activity; procedure, shortened: as §1
HEK293 = test: Cytotoxicity against HEK293 cells assessed as reduction in cell viability measured after 24 to 48 hrs by MTT assay; type: cell-based; settings: Homo sapiens; procedure, shortened: as §1
U-87 MG [3] = test: Antiproliferative activity against human U-87 MG cells assessed as cell viability at 5 uM measured after 24 to 48 hrs by MTT assay relative to control; type: functional, U-87MG ATCC; settings: time 24-48 hrs, read-out: Activity; procedure, shortened: as §1
U-87 MG [4] = test: Antiproliferative activity against human U-87 MG cells assessed as reduction in cell viability measured after 24 to 48 hrs by MTT assay; type: functional, cell-based, U-87MG ATCC; procedure, shortened: as §1
U-87 MG [5] = test: Antiproliferative activity against human U-87 MG cells assessed as cell viability at 10 uM measured after 24 to 48 hrs by MTT assay relative to control; type: functional, U-87MG ATCC; settings: time 24-48 hrs, read-out: Activity; procedure, shortened: as §1
[6] = Cytotoxicity against HEK293 cells assessed as cell viability at 100 uM measured after 24 to 48 hrs by MTT assay relative to control; type: cell-based; settings: human, HEK293 cells, time 24-48 hrs, read-out: Activity; procedure, shortened: as §1
[7] = molecular target: 3',5'-cyclic-AMP phosphodiesterase 4B (Homo sapiens, UniProt Q07343); test: Inhibition of recombinant human PDE4B using […] as substrate measured after 90 mins by colorimetric assay
Procedure, shortened: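 Recombinant human PDE4 was incubated with 0.5 μM 5′-cGMP plus 5′-nucleotidase for 90 min at 30°C. The reaction was stopped with termination buffer for 20 min at room temperature, and released phosphate was read at OD 620 nm. IC50 was determined from 6 inhibitor concentrations. Compound stocks were in DMSO (less than 1%), with at least triplicate runs, mean ± SD.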

[8] = molecular target: T1, Adenosine receptor A1 (Homo sapiens) (UniProt P30542); test: Displacement of [3H]DPCPX from recombinant human A1 adenosine receptor expressed in CHO cell membranes at 1 uM measured after 60 mins by liquid scintillation counting method relative to control; settings: Membrane
T1 sequence (whole entry): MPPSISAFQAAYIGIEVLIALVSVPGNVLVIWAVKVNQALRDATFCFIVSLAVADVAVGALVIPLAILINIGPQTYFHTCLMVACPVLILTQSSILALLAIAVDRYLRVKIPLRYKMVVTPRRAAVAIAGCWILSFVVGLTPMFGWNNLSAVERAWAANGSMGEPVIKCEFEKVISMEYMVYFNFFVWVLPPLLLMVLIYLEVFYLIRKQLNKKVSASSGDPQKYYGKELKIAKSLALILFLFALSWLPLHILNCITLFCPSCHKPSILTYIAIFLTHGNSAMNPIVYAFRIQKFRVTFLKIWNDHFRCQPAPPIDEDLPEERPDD
Procedure, shortened: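 Membranes from CHO cells expressing recombinant hA1 (40 μg/tube) were incubated with 2 nM [3H]DPCPX and test compound at 1 μM in 50 mM Tris-HCl (pH 7.4, 10 mM MgCl2) for 60 min at 25°C. Bound radioligand was separated by GF/B filtration and counted by liquid scintillation. Results are given as percent inhibition of specific binding.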

MCF7 = test: Antiproliferative activity against human MCF7 cells assessed as reduction in cell viability measured after 24 to 48 hrs by MTT assay; type: functional, cell-based; procedure, shortened: as §1
[9] = molecular target: Adenosine receptor A2a (Homo sapiens) (UniProt P29274); test: Displacement of [3H]ZM241385 from recombinant human A2A adenosine receptor expressed in HEK293 cell membranes at 1 uM measured after 60 mins by liquid scintillation counting method relative to control; settings: Membrane
Procedure, shortened: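 HEK293 membranes expressing hA2A (20 μg/tube) were incubated with 15 nM [3H]ZM241385 and 1 μM test compound for 60 min at 25°C in 50 mM Tris-HCl, pH 7.4, 10 mM MgCl2. The reaction was stopped by GF/B filtration, followed by scintillation counting. Read-out was percent inhibition of specific binding.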

3',5'-cyclic-AMP phosphodiesterase 4B, sequence (Q07343 whole entry): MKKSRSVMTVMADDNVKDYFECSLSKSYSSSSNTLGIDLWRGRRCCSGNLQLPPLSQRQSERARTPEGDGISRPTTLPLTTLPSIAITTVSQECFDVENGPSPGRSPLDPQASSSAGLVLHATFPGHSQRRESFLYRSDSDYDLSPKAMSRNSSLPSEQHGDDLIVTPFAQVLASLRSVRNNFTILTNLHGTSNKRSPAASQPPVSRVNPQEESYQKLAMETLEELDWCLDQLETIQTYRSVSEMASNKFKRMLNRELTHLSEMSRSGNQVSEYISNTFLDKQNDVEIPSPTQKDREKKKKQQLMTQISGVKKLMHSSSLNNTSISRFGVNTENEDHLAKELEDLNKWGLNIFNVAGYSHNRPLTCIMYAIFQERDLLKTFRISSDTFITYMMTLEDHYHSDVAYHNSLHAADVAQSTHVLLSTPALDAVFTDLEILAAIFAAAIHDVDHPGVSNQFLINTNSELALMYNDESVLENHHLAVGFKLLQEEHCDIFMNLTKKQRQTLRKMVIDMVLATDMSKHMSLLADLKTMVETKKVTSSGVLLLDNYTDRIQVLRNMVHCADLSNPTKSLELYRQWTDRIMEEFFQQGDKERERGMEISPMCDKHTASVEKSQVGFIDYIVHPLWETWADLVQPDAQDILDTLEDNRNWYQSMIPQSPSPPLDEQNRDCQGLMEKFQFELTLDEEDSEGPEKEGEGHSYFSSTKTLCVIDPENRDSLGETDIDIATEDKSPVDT
Adenosine receptor A2a (Homo sapiens), sequence (P29274 whole entry): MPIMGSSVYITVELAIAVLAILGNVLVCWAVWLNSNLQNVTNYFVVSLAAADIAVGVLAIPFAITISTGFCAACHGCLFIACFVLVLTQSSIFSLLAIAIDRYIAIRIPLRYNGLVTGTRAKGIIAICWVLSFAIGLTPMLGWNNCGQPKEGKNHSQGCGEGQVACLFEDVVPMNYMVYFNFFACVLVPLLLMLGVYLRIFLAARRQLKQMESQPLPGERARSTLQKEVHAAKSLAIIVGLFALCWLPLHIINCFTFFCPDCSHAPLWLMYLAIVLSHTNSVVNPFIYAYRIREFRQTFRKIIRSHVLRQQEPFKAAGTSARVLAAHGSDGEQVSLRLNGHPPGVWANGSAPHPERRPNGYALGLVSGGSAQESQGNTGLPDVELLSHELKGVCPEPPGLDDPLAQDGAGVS

Structure (SMILES)	viability at 100 µM (U-87 MG [1]) [%]	viability at 50 µM (U-87 MG [2]) [%]	IC50 (HEK293) [µM]	viability at 5 µM (U-87 MG [3]) [%]	IC50 (U-87 MG [4]) [µM]	viability at 10 µM (U-87 MG [5]) [%]	viability at 100 µM [6] [%]	IC50 [7] [µM]	inhibition [8] [%]	IC50 (MCF7) [µM]	inhibition [9] [%]
Cc1nc(-c2ccc(Cl)cc2)sc1C(=O)CSc1nc(-c2cccc(Cl)c2)c(C#N)c(=O)[nH]1	12.5	52.6	30.1	80.2	40.1	95.2					
COc1ccc(-c2nc(SCC(=O)c3sc(-c4ccc(Cl)cc4)nc3C)[nH]c(=O)c2C#N)cc1OC	18.7	59.8		93.4	38.6	83.3	> 50				
COc1ccc(-c2nc(C)c(C(=O)CSc3nc(-c4cccc(OC)c4)c(C#N)c(=O)[nH]3)s2)cc1	12.4	43.2	95.4	71.3	15.3	66.7					
COc1cccc(-c2nc(SCC(=O)c3sc(-c4ccc(Cl)cc4)nc3C)[nH]c(=O)c2C#N)c1	8.54	47.6	77.9	96.6	41	89.7					
COc1cccc(-c2nc(SCC(=O)c3sc(-c4ccccc4)nc3C)[nH]c(=O)c2C#N)c1	21.8	80.3	90.2	99	59.7	90.2					
COc1ccc(-c2nc(C)c(C(=O)CSc3nc(-c4ccc5c(c4)OCO5)c(C#N)c(=O)[nH]3)s2)cc1	22.9	83.2		100	65.3	88.3	> 50				
Cc1nc(-c2ccc(Cl)cc2)sc1C(=O)CSc1nc(-c2ccc(Cl)cc2)c(C#N)c(=O)[nH]1	12.8	60	75.1	99	53	98.4					
COc1ccc(-c2nc(C)c(C(=O)CSc3nc(-c4ccc(Cl)c(Cl)c4)c(C#N)c(=O)[nH]3)s2)cc1	31.1	78.4	45.6	101	68.5	88.6					
Cc1nc(-c2ccc(Cl)cc2)sc1C(=O)CSc1nc(-c2ccc3c(c2)OCO3)c(C#N)c(=O)[nH]1	9.91	68.3	81.4	101	55.5	95					
Cc1nc(-c2ccccc2)sc1C(=O)CSc1nc(-c2ccc3c(c2)OCO3)c(C#N)c(=O)[nH]1	18.7	42.6		93.4	33.7	84.2	> 50				
COc1ccc(-c2nc(C)c(C(=O)CSc3nc(-c4ccccc4)c(C#N)c(=O)[nH]3)s2)cc1	10.9	72.5		99	57.2	90.9	> 50				
COc1ccc(-c2nc(SCC(=O)c3sc(-c4ccc(Cl)cc4)nc3C)nc(N)c2C#N)cc1	0.79	17.8		69.7	10.6	64.5	> 50	18.1	1.2	10.1	
Cc1nc(-c2ccc(Cl)cc2)sc1C(=O)CSc1nc(-c2ccc(Cl)c(Cl)c2)c(C#N)c(=O)[nH]1	36.5	93.9	46.9	101	83.9	97.1					
COc1ccc(-c2nc(C)c(C(=O)CSc3nc(-c4ccc(Cl)cc4)c(C#N)c(=O)[nH]3)s2)cc1	2.85	48	63	102	45.9	92.7					
Cc1nc(-c2ccccc2)sc1C(=O)CSc1nc(-c2ccccc2)c(C#N)c(=O)[nH]1	9.23	77.5	93.5	92.1	56.6	87.5					
COc1ccc(-c2nc(SCC(=O)c3sc(-c4ccc(Cl)cc4)nc3C)[nH]c(=O)c2C#N)cc1	16.6	46.3		92.1	35.5	88.3	> 50				
COc1ccc(-c2nc(C)c(C(=O)CSc3nc(-c4ccc(OC)cc4)c(C#N)c(=O)[nH]3)s2)cc1	11.5	32.6		97	25.3	80.3	> 50				
COc1ccc(-c2nc(SCC(=O)c3sc(-c4ccccc4)nc3C)[nH]c(=O)c2C#N)cc1	1.08	52.1	76.2	97.3	48.4	90.4					
Cc1nc(-c2ccccc2)sc1C(=O)CSc1nc(N)c(C#N)c(-c2ccccc2)n1		26.3	46.7	103	28.9	93		> 100	9.5	30.1	6.5
Cc1nc(-c2ccc(Cl)cc2)sc1C(=O)CSc1nc(-c2ccccc2)c(C#N)c(=O)[nH]1	11.4	41.6		88.9	27.6	83.1	> 50				
COc1ccc(-c2nc(C)c(C(=O)CSc3nc(-c4cccc(Cl)c4)c(C#N)c(=O)[nH]3)s2)cc1	40.6	83.4		95.7	78.9	90.6	> 50				
Cc1nc(-c2ccccc2)sc1C(=O)CSc1nc(-c2cccc(Cl)c2)c(C#N)c(=O)[nH]1	10	50.6		86.9	28.2	83.7	> 50				
CC(C)Cn1c(=O)n(C)c(=O)c2[nH]cnc21 [ISOBUTYLMETHYLXANTHINE]								14.3			
Cc1nc(-c2ccccc2)sc1C(=O)CSc1nc(-c2ccc(Cl)cc2)c(C#N)c(=O)[nH]1	22.5	63.4		90.9	43.4	85.2	> 50				
Cc1nc(-c2ccccc2)sc1C(=O)CSc1nc(-c2ccc(Cl)c(Cl)c2)c(C#N)c(=O)[nH]1	24.4	75.3	85.1	98.6	65	92.5					
Cc1nc(-c2ccccc2)sc1C(=O)CSc1nc(N)c(C#N)c(-c2ccc(Cl)cc2)n1	17.1	44.3		62.9	10.8	58.8	> 50	32.3		20.2	-9.9
